Screening data deposited in PubChem BioAssay by several laboratories.
A selection: hits, their analogues and other compounds. The true share with any hit is near 2.9%.
IMP-1 inh-1 = blocks Pseudomonas aeruginosa IMP-1 metallo-beta-lactamase. purified IMP-1, nitrocefin hydrolysis, epi-absorbance fluorescence. inhibition, % at 5.6 µM. 0.45% of 290,000 active. AID 1556;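 active = inhibition above the mean plus 3 SD of all compounds in the same screening run, cut at about 4.5% in these data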;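 note: 0% = IMP-1 with DMSO and 100% = DMSO wells lacking enzyme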
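System: purified IMP-1; amount: IMP-1 0.2 nM before substrate addition; compound: single dose, 5.6 µM; times: 25 °C, 15 min preincubation, 25 min reaction; signal: Epi-absorbance via hydrolysed-nitrocefin quenching of white-plate fluorescence, 480/530 nm, EDTA stop; benchmarks: DMSO with and without IMP-1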
SUMO HTRF inh = SUMOylation inhibition; HTRF SUMOylation assay, SAE1/SAE2 + UBC9, in vitro; inhibition, % at 35 µM; 0.36% of 290,000 active; AID 2006; in the data active = inhibition above about 50%, passing the limit was not always enough
Target sequence (P63279 whole entry, looked up): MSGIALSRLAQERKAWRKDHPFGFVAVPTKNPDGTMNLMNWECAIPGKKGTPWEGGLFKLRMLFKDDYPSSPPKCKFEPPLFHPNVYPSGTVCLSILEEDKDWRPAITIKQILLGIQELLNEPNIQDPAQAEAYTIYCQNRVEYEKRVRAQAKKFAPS
Mot1-301 SUMO = blocks SUMOylation pathway, rescuing yeast Mot1-301 growth | S. cerevisiae Mot1-301 growth rescue, ATP luminescence, 38.5C; percent above DMSO median, 100 means doubled | growth rescue, % at 18.8 µM | 1% of 320,000 active;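 active = every valid replicate shows activation above 250% relative to neutral control wells; inactive = the rest, any valid replicate at or below 250%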;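 note: OY570 slx delta 5 strain wells were the positive control but not used for scaling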
VIM-2 inhibitor = blocks Pseudomonas aeruginosa VIM-2 metallo-beta-lactamase. inhibition, % at 5.6 µM. AID 1527. 0.89% of 290,000 active. purified VIM-2, nitrocefin hydrolysis, epi-absorbance fluorescence;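 active = inhibition above the mean of all tested compounds plus 3 SD, cutoff set per screening run, cut at about 7.5% in these data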;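 note: red hydrolysis product quenches plate fluorescence so inhibitors raise well fluorescence; 0% = enzyme with DMSO and 100% = DMSO without enzyme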
FID counter = counter-screen for HCV NS3 helicase inhibitors: DNA intercalator displacement; inhibition, % at 7.9 µM; 0.17% of 290,000 active; DNA fluorescent intercalator displacement, fluorescence; in the data active = inhibition above about 37%;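 note: 0% = vehicle and 100% = reference compound; higher means more ethidium bromide displaced from hairpin DNA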
NALP1 yeast inh = blocks the NALP1 inflammasome reconstituted in yeast. S. cerevisiae NALP1/ASC/caspase-1 growth, X-gal OD620, 72 h. inhibition, % at 10 µM. 0.61% of 280,000 active; in the data active = inhibition mostly above about 24%, no sharp cut-off; inactive = mostly below about 32%
IMP-1 inh-2 = IMP-1 inhibition, counter-screen for VIM-2 inhibitors. 1,300 tested, under 10 active. AID 1856. purified IMP-1, nitrocefin hydrolysis, epi-absorbance fluorescence. inhibition, % at 5.6 µM. shares compounds with VIM-2 inhibitor; call rule not given here;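 note: 0% = enzyme with vehicle and 100% = vehicle without enzyme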
VIM-2 FRET ctr = counter-screen for VIM-2 inhibitors: epi-absorbance artifacts via FRET; shares compounds with VIM-2 inhibitor; purified VIM-2, CCF2 FRET substrate hydrolysis; inhibition, % at 5.6 µM; 23% of 1,300 active; AID 1857;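 active = inhibition above the mean of all tested compounds plus 3 SD, cut at about 19% in these data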;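 note: 0% = VIM-2 plus DMSO and 100% = no enzyme wells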
TEM-1 inh = TEM-1 inhibition, counter-screen for VIM-2 inhibitors. Purified TEM-1, nitrocefin hydrolysis, epi-absorbance fluorescence. 3% of 1,300 active. shares compounds with VIM-2 inhibitor. inhibition, % at 5.6 µM. AID 1866;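 active = inhibition above that campaign's mean inhibition plus 3 SD, cut at about 0.46% in these data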;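 note: 0% = TEM-1 with DMSO and 100% = TEM-1 with 100 µM potassium clavulanate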
Target sequence (P62593 whole entry, looked up): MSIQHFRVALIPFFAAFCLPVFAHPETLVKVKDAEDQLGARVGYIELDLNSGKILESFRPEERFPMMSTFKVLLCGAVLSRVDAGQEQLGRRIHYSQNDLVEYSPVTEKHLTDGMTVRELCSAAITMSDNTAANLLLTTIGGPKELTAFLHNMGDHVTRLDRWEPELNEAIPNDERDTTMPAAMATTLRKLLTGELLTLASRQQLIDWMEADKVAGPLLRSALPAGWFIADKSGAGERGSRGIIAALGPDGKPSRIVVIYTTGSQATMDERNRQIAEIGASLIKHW
VIM-2 confirm 2 = confirmation of P. aeruginosa VIM-2 metallo-beta-lactamase inhibitors; purified VIM-2, nitrocefin hydrolysis, epi-absorbance; 96% of 1,300 active; inhibition, % at 5.6 µM; shares compounds with VIM-2 inhibitor;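 active = inhibition of the VIM-2 beta-lactamase enzyme above about 11% from the earlier first-round screen, limit read from the data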;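 note: 0% = VIM-2 with DMSO and 100% = buffer wells without enzyme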
* hit, by the source's call; . = no result shown.

SMILES | IMP-1 inh-1 | SUMO HTRF inh | Mot1-301 SUMO | VIM-2 inhibitor | FID counter | NALP1 yeast inh | IMP-1 inh-2 | VIM-2 FRET ctr | TEM-1 inh | VIM-2 confirm 2
O=C1CN(C(=O)COC(=O)CNS(=O)(=O)c2ccccc2)c2ccccc2N1 | -2.2 | 8.1 | 19.7 | 0.4 | -4.6 | 11.7 | . | . | . | .
CCC1(c2ccccc2)NC(=O)N(CC(=O)NNC(=O)COc2ccc(Cl)cc2C)C1=O (centres undefined) | . | . | -5.6 | . | . | . | . | . | . | .
CCN(CC)C(=O)c1cc2c(=O)n3cccc(C)c3nc2s1 | -2.2 | 11.6 | 1.8 | 15.8* | -11.8 | 8.3 | -3.6 | -9.5 | -3.3 | 19.8*
CCCCCCCC(=O)NNC(=O)Cc1ccccc1 | -1.2 | 4.0 | 9.2 | -2.1 | -1.8 | 18.1 | . | . | . | .
CC(C)[C@H](NC(=O)N1CC(=O)Nc2ccccc21)C(=O)N[C@@H](C(=O)O)c1ccccc1 | -1.4 | -6.9 | -15.7 | 0.8 | -40.6 | 18.0 | . | . | . | .
CCc1n[nH]c(=S)n1/N=C/c1ccc(NC(C)=O)cc1 | -3.2 | 9.8 | -3.3 | 23.2* | -5.0 | -2.1 | -3.7 | 61.4* | -6.6 | 45.7*
Cc1nnc2c3ccccc3c(-c3cccs3)nn12 | -2.3 | 1.9 | 3.6 | 28.4* | -8.1 | -11.4 | -3.4 | 1.0 | -5.2 | 39.7*
COc1cnc(-c2ccccn2)nc1NC(C)C | -3.3 | -15.4 | 15.6 | 7.0 | 5.3 | -2.6 | . | . | . | .
O=C(NCCCNC(=O)c1cnccn1)c1cccc(Cl)c1 | -4.1 | 11.6 | -1.5 | -0.6 | -3.9 | 7.5 | . | . | . | .
S=c1[nH]nc(-c2ccc3ccccc3n2)n1-c1ccc2ncccc2c1 | -0.3 | 0.9 | -3.5 | 4.0 | -16.9 | 14.4 | . | . | . | .
CCOc1ccccc1NC(=O)CN1C(=O)CSC(C)C1=O (centres undefined) | -2.1 | 11.0 | 0.9 | -1.1 | 0.1 | -9.2 | . | . | . | .
C/C(CC(=O)Nc1ccc(C)c(Cl)c1)=N\NC(=O)C1CCCCC1 | -1.1 | 8.1 | -15.9 | -0.4 | -11.5 | 0.0 | . | . | . | .
Cc1ccccc1OCC(=O)N=Nc1c(O)n(C)c2ccccc12 | -1.3 | 19.6 | 8.7 | 0.9 | -7.2 | 0.5 | . | . | . | .
Cc1c(C)c2c(OCC(=O)N3CCC[C@H]3C(=O)O)cc3c(c2oc1=O)CCC(C)(C)O3 | -3.1 | 44.9 | 24.2 | 69.9* | -33.7 | 14.1 | -3.6 | 85.3* | -6.0 | 72.4*
O=C(CSc1nnc(NC(=O)c2ccccc2[N+](=O)[O-])s1)NC1CCCC1 | -1.5 | 13.0 | -14.6 | 14.6* | -4.8 | 16.7 | -2.6 | 31.6* | -6.9 | 19.4*
Cc1nn(-c2ccc(Cl)nn2)c(=O)c2ccccc12 | -2.8 | 22.6 | -13.3 | 1.3 | 1.7 | -4.5 | . | . | . | .
O=P(O)(O)c1ccccc1OCCCCCOc1ccccc1P(=O)(O)O | 1.4 | -9.5 | -4.3 | 61.5* | 0.6 | 14.2 | -3.3 | 76.5* | -6.2 | 65.5*
COc1ccc(-c2cnc3c(-c4ccc(F)cc4)cnn3c2N)cc1 | -4.5 | 24.5 | -20.2 | -4.2 | -6.6 | 3.2 | . | . | . | .
CCOC(=O)c1c(NC(=S)NNS(=O)(=O)c2ccc(Br)cc2)sc2c1CCCCC2 | -1.0 | 10.1 | 225.2 | -5.0 | -14.9 | 12.7 | . | . | . | .
CCOc1cc(N2CCOCC2)c(OCC)cc1NC(=O)c1ccc(C)cc1 | -3.3 | -0.2 | 13.5 | -2.5 | -16.3 | -3.9 | . | . | . | .
COc1ccc(OCC(=O)Nc2ccc(N3CCN(C(=O)c4ccco4)CC3)cc2)cc1 | -3.4 | 4.9 | -3.9 | -3.0 | -35.5 | -4.1 | . | . | . | .
Cc1sc2ncnc(SCC(=O)N3CCCC(C(F)(F)F)C3)c2c1C (centres undefined) | 0.0 | 8.6 | -5.5 | 2.3 | -22.3 | 12.4 | . | . | . | .
CCCCOC(=O)c1cc(-c2ccc(/C=N/n3cnnc3)o2)ccc1Cl | -1.6 | . | -7.6 | 21.6* | -12.8 | . | -0.1 | -5.2 | -5.7 | 54.0*
CCc1n[nH]c(=S)n1/N=C/C(C)=C\c1ccccc1 | -2.2 | 14.1 | -8.1 | 57.3* | -24.6 | 10.5 | -4.4 | 83.2* | -10.1 | 70.3*
Cc1cc([N+](=O)[O-])c(C)cc1-c1ccc(/C=N/NC(=O)Cn2nnnc2N)o1 | -4.2 | 22.3 | 50.5 | 33.2* | 15.1 | -2.9 | -2.9 | -11.3 | -3.0 | 42.0*
CCCCN(CC)C(=O)c1cc2c(=O)n3cccc(C)c3nc2s1 | -1.3 | 31.4 | -15.7 | 12.2* | -22.8 | 0.8 | -2.3 | -5.4 | -3.7 | 19.5*
Cc1cc(NCCCn2ccnc2)n2nc(C)c(-c3ccccc3)c2n1 | -2.8 | 9.3 | -6.9 | 68.1* | 16.0 | 13.7 | -3.9 | -15.1 | -6.8 | 79.3*
COC(=O)C1CCN(C(=O)COC(=O)c2cc(-c3ccccc3)nc3ccc(OC)cc23)CC1 | . | . | -3.9 | . | . | . | . | . | . | .
CCN1CCN(c2ccc(NC(=O)COc3ccccc3Cl)cc2)CC1 | -1.7 | 5.9 | 9.0 | 13.6* | 8.0 | -0.6 | -2.7 | -0.5 | -8.0 | 30.8*
Cc1ccc(-c2nn3cnnc3c3ccccc23)cc1C | -1.2 | 0.4 | 1.2 | 23.5* | -22.0 | 10.9 | 0.2 | 5.5 | 1.6* | 39.0*
